Legend:
[1] = biological target: Muscarinic acetylcholine receptor; assay: In vitro binding affinity for muscarinic receptor by displacing [3H]quinuclidinyl benzilate binding on rat brain homogenate; assay type: tissue-based
Procedure, shortened: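 Two concentration–response curves, five concentrations covering 3 decades, triplicates. IC50 estimated from hand-drawn log concentration–response curves and converted to Ki with Cheng–Prusoff equation.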

[2] = biological target: Muscarinic acetylcholine receptor; assay: In vitro binding affinity for muscarinic receptor by displacing [3H]oxotremorine-M binding on rat brain homogenate.; assay type: tissue-based
Procedure, shortened: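 Duplicate full curves of five drug concentrations over 3 decades, triplicate points. IC50 taken from hand-drawn log curves; Ki via Cheng–Prusoff.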

[3] = biological target: Muscarinic acetylcholine receptor; assay: In vitro binding affinity for muscarinic receptor by displacing [3H]quinuclidinyl benzilate binding on rat brain stem homogenate.; assay type: tissue-based
Procedure, shortened: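 Two full curves, five test concentrations over 3 decades in triplicate. Hand-drawn log curves gave IC50; Ki by Cheng–Prusoff.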

[4] = biological target: Muscarinic acetylcholine receptor M2 (Cavia porcellus); assay: M2 agonist activity estimated by depression of isolated guinea pig left atrium
[5] = biological target: T1, Muscarinic acetylcholine receptor M1 (Rattus norvegicus, UniProt P08482); assay: M1 agonist activity estimated by rat superior cervical ganglion depolarization; assay type: functional, tissue-based
T1 sequence (P08482 whole entry): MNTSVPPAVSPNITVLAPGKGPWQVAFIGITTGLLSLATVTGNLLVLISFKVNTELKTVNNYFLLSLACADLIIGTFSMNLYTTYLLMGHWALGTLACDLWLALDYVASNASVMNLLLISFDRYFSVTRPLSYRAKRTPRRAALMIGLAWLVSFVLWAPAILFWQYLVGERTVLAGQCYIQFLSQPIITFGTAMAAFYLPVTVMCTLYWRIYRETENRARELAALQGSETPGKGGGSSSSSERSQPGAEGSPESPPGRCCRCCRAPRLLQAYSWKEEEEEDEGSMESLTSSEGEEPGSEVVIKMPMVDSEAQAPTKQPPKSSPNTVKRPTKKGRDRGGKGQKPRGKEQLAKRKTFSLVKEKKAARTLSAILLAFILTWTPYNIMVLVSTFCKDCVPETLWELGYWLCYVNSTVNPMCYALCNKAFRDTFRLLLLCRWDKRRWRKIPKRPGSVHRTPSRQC

[6] = biological target: T2, Muscarinic acetylcholine receptor M3 (Cavia porcellus, UniProt Q8VH26); assay: In vitro ability to contract isolated guinea pig ileum was used to estimate M2/M3 agonist effect; assay type: functional, tissue-based
[7] = biological target: T1, Muscarinic acetylcholine receptor M1; assay: In vitro binding affinity for muscarinic M1 receptor by displacing [3H]pirenzepine binding on rat brain homogenate.; assay type: tissue-based
Procedure, shortened: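 Two complete curves, five test concentrations spanning 3 decades, each in triplicate. IC50 read from hand-drawn log concentration–response curves, converted to Ki by Cheng–Prusoff.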

[8] = biological target: Muscarinic acetylcholine receptor M2 (Mus musculus) (UniProt Q9ERZ4); assay: In vivo determination of peripheral M2 receptor mediated hypothermia, cholinergic side effect
[9] = biological target: Muscarinic acetylcholine receptor M2 (Mus musculus) (UniProt Q9ERZ4); assay: In vivo determination of peripheral M2 receptor mediated salivation, cholinergic side effect
[10] = biological target: Muscarinic acetylcholine receptor; assay: In vitro binding affinity for muscarinic receptors by displacing [3H]quinuclidinyl benzilate binding on rat brain stem homogenate.; assay type: tissue-based
[11] = biological target: Muscarinic acetylcholine receptor M2 (Mus musculus) (UniProt Q9ERZ4); assay: In vivo determination of peripheral M2 receptor mediated tremor, cholinergic side effect
[12] = In vitro binding affinity for muscarinic receptors by displacing [3H]quinuclidinyl benzilate binding on rat brain homogenate; assay type: tissue-based
Rattus norvegicus [13] = organism: Rattus norvegicus; assay: Ratio of binding affinity at [3H]quinuclidinyl benzilate binding on rat brain homogenate to [3H]- Oxotremorine-M binding on rat brain homogenate; assay type: functional
Procedure, shortened: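 Ago ratio computed as Ki from [³H]QNB binding to whole rat brain homogenate divided by Ki from [³H]oxotremorine-M binding to whole rat brain homogenate.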

Rattus norvegicus [14] = organism: Rattus norvegicus; assay: Ratio of binding affinity at [3H]quinuclidinyl benzilate binding on rat brain stem homogenate to [3H]pirenzepine binding on rat brain homogenate
[15] = biological target: Muscarinic acetylcholine receptor M3 (Cavia porcellus)
[16] = In vitro binding affinity for muscarinic receptor by displacing[ H]Quinuclidinyl benzilate binding on rat brain stem homogenate.; assay type: tissue-based
Procedure, shortened: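 Rat brainstem homogenate; displacement of [3H]quinuclidinyl benzilate (0.12 nM). Five test concentrations in triplicate spanning 3 decades, two complete curves. IC50 read from hand-drawn log concentration–response curves and converted to Ki by Cheng–Prusoff using KD 9.7 pM from Scatchard analysis.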

[17] = biological target: T1, Muscarinic acetylcholine receptor M1; assay: In vitro ability to depolarize isolated rat superior cervical ganglion was used to estimate their M1 agonistic effect; assay type: functional, tissue-based
Procedure, shortened: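 Because the concentration–response curve is biphasic, EC50 is given as equal to or greater than the calculated value. Apparent efficacy (RM) is maximum effect relative to muscarine's maximum on separate ganglia. Values are means of three to seven separate experiments.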

[18] = biological target: T2, Muscarinic acetylcholine receptor M3; assay: In vitro ability to contract isolated guinea pig ileum was used to estimate M3 agonist effect; assay type: functional, tissue-based

T2 sequence (Q8VH26 whole entry): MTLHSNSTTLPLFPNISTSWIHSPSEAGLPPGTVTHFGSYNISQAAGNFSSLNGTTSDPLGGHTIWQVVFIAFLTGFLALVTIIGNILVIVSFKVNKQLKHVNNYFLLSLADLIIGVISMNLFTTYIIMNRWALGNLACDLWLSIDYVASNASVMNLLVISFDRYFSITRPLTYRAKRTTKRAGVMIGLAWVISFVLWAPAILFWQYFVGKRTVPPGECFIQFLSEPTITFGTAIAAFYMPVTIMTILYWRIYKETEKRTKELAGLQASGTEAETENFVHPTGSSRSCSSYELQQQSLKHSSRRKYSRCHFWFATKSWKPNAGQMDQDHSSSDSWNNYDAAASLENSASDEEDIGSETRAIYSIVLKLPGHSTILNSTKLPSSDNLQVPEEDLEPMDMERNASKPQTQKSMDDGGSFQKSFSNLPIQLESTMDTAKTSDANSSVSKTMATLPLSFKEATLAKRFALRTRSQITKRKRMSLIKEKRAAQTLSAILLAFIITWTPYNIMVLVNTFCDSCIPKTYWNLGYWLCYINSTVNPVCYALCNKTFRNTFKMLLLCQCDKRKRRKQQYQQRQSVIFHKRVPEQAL

Compound | Ki [1] [nM] | Ki [2] [nM] | Ki [3] [nM] | EC50 [4] [nM] | EC50 [5] [nM] | EC50 [6] [nM] | Ki [7] [nM] | ED50 [8] [µmol/kg] | ED50 [9] [µmol/kg] | Ki [10] [nM] | ED50 [11] [µmol/kg] | Ki [12] [nM] | Ratio (Rattus norvegicus [13]) | Ratio (Rattus norvegicus [14]) | EC50 [15] [nM] | Ki [16] [nM] | EC50 [17] [nM] | EC50 [18] [nM]
C=CCn1ncc(C2CCCNC2)n1 (racemic) | 910 | 25 | 300 | 1100 | > 2800 | 4400 | 100 |  |  |  |  |  |  |  |  |  |  | 
C[N+](C)(C)CC#CCOC(=O)Nc1cccc(Cl)c1.[Cl-] |  | 18 |  |  | ≥ 3900 | 6500 | 600 | > 63 | > 63 | 460 | > 63 | 500 | 28 | 0.8 |  |  |  | 
CCN1C(=O)CC2(CCN(C)CC2)C1=O | 690 | 14 | 400 | 400 | ≥ 1100 |  | 400 |  |  |  |  |  | 49 | 1 | 430 |  |  | 
CCn1ncc(C2=CCCNC2)n1 | 290 | 3.7 | 170 | 270 | ≥ 650 |  | 120 |  |  |  |  |  | 78 | 1.4 | 770 |  |  | 
CCCCCCCn1nnc(C2=CCCN(C)C2)n1 | 140 | 120 |  |  |  |  | 37 |  |  |  |  |  | 1.2 | 4.3 |  | 160 |  | 
CCn1nnc(C2=CCCNC2)n1 | 1600 | 23 | 280 |  |  |  | 960 |  |  |  |  |  |  |  |  |  | ≥ 3300 | 6400
